Measured values published in ChEMBL document CHEMBL1141674, “Effects of 3-(4'-geranyloxy-3'-methoxyphenyl)-2-trans propenoic acid and its ester derivatives on biofilm formation by two oral pathogens, Porphyromonas gingivalis and Streptococcus mutans” (2008).
≈ marks a conversion by molar mass, not a printed value. Calls of active or inactive are those of the source. The rule behind the calls is not given here.

Experiments:
[1] = tested on: Porphyromonas gingivalis; test: Antimicrobial activity against Porphyromonas gingivalis ATCC 33277 assessed as bacterial growth at 15.6 ug/ml after 4 hrs by XTT assay relative to control; type: functional; conditions: in the assay text read “after 48 hrs by absorbance at 660 nm” for “after 4 hrs by XTT assay”
[2] = tested on: Porphyromonas gingivalis; test: Antimicrobial activity against Porphyromonas gingivalis ATCC 33277 assessed as bacterial growth at 31.2 ug/ml after 4 hrs by XTT assay relative to control; type: functional; conditions: in the assay text read “after 48 hrs by absorbance at 660 nm” for “after 4 hrs by XTT assay”
[3] = tested on: Porphyromonas gingivalis; test: Antimicrobial activity against Porphyromonas gingivalis ATCC 33277 assessed as bacterial growth at 7.8 ug/ml after 4 hrs by XTT assay relative to control; type: functional
Outline: (§1)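 P. gingivalis biofilms were pre-grown for 48 h (24 h THB-HK culture diluted to OD660 0.07, 37 °C, anaerobic). They were then exposed to compound dilutions for 4 h at 37 °C under anaerobiosis. Viability was read by XTT reduction: fresh reagent of 12.5 parts XTT (1 mg/ml stock in PBS) to 1 part menadione (1 mM stock in acetone), 1 h at 37 °C, A490.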

[4] = tested on: Porphyromonas gingivalis; test: Antimicrobial activity against Porphyromonas gingivalis ATCC 33277 assessed as bacterial growth at 62.5 ug/ml after 4 hrs by XTT assay relative to control; type: functional; conditions: in the assay text read “after 48 hrs by absorbance at 660 nm” for “after 4 hrs by XTT assay”
[5] = tested on: Porphyromonas gingivalis; test: Antimicrobial activity against Porphyromonas gingivalis ATCC 33277 assessed as bacterial growth at 3.9 ug/ml after 4 hrs by XTT assay relative to control; type: functional; outline: as §1
[6] = tested on: Streptococcus mutans; test: Antimicrobial activity against Streptococcus mutans ATCC 25175 assessed as effect on bacterial growth after 4 hrs by XTT assay relative to control; type: functional, organism-based
[7] = tested on: Porphyromonas gingivalis; test: Antimicrobial activity against Porphyromonas gingivalis ATCC 33277 assessed as bacterial growth at 125 ug/ml after 4 hrs by XTT assay relative to control; type: functional; conditions: in the assay text read “after 48 hrs by absorbance at 660 nm” for “after 4 hrs by XTT assay”
[8] = tested on: Streptococcus mutans; test: Antimicrobial activity against Streptococcus mutans ATCC 25175 assessed as inhibition of biofilm formation after 48 hrs; type: functional; conditions: ATCC 25175, 48 h
[9] = tested on: Porphyromonas gingivalis; test: Antimicrobial activity against Porphyromonas gingivalis ATCC 33277 assessed as inhibition of biofilm formation after 48 hrs; type: functional; conditions: ATCC 33277, 48 h
Outline: (§2)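 A 24 h P. gingivalis culture in THB-HK was diluted to OD660 0.07 and mixed 1:1 with serial compound dilutions in THB-HK; untreated wells served as controls. Plates were held 48 h at 37 °C anaerobically and growth was read at A660. Washed biofilms were stained with 0.04% crystal violet for 15 min, eluted with 95% ethanol and read at A550. Triplicates; mean ± SD of two independent experiments.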

[10] = tested on: Porphyromonas gingivalis; test: Antimicrobial activity against Porphyromonas gingivalis ATCC 33277 assessed as bacterial growth at 15.6 ug/ml after 48 hrs by absorbance at 660 nm relative to control
[11] = tested on: Porphyromonas gingivalis; test: Antimicrobial activity against Porphyromonas gingivalis ATCC 33277 assessed as inhibition of biofilm formation at 31.3 ug/ml after 48 hrs; type: functional; design: scale not given: the % may be the effect or the level left; outline: as §2
[12] = tested on: Streptococcus mutans; test: Antimicrobial activity against Streptococcus mutans ATCC 25175 assessed as inhibition of biofilm formation at 3.9 ug/ml after 48 hrs; type: functional, organism-based
[13] = tested on: Porphyromonas gingivalis; test: Antimicrobial activity against Porphyromonas gingivalis ATCC 33277 assessed as bacterial growth at 125 ug/ml after 48 hrs by absorbance at 660 nm relative to control
[14] = tested on: Porphyromonas gingivalis; test: Antimicrobial activity against Porphyromonas gingivalis ATCC 33277 assessed as bacterial growth at 62.5 ug/ml after 48 hrs by absorbance at 660 nm relative to control
[15] = tested on: Porphyromonas gingivalis; test: Antimicrobial activity against Porphyromonas gingivalis ATCC 33277 assessed as bacterial growth at 31.2 ug/ml after 48 hrs by absorbance at 660 nm relative to control

SMILES	Activity [1] [%]	Activity [2] [%]	Activity [3] [%]	Activity [4] [%]	Activity [5] [%]	Activity [6]	Activity [7] [%]	MIC [8] [µM]	MIC [9] [µM]	Activity [10] [%]	Activity [11] [%]	Activity [12]	Activity [13] [%]	Activity [14] [%]	Activity [15] [%]
COc1cc(/C=C/C(=O)Oc2ccccc2OC)ccc1OC/C=C(\C)CCC=C(C)C	22	28	25	25	61	inactive	32	–	–	–	–	–	–	–	–
N=C(NCCCCCCNC(=N)NC(=N)Nc1ccc(Cl)cc1)NC(=N)Nc1ccc(Cl)cc1 [CHLORHEXIDINE]	–	–	–	–	–	–	–	3 (≈ 1.52 µg/mL)	6 (≈ 3.03 µg/mL)	–	–	–	–	–	–
COc1cc(/C=C/C(=O)O)ccc1OC/C=C(\C)CCC=C(C)C	–	15	68	9	81	inactive	13	–	–	34	80	Active	–	–	–
O=C1C=C(O)C(=O)c2ccccc21 [LAWSONE]	92	86	100	79	103	inactive	–	–	–	–	–	–	49	–	–
COC(=O)c1ccc(OC(=O)/C=C/c2ccc(OC/C=C(\C)CCC=C(C)C)c(OC)c2)c(OC)c1	76	72	87	–	98	inactive	–	–	–	–	–	–	40	49	–
COc1cc(/C=C/C(=O)OC2=CC(=O)c3ccccc3C2=O)ccc1OC/C=C(\C)CCC=C(C)C	105	–	124	16	110	inactive	17	–	–	–	–	–	–	–	34
Oc1ccc(O)cc1 [HYDROQUINONE]	15	17	27	13	45	inactive	–	–	–	–	–	–	14	–	–
